Results reported in paper PMC3607822 (The Journal of General Physiology, 2013).

What was measured:
CNGA3 D609M channels = CNGA3 D609M channels (Homo sapiens, UniProt Q16281, D609M); assay: Inside-out patch clamp, CNGA3 D609M; assay type: biochemical
[1] = molecular target: T1, CNGA3 635X homomeric channels (Homo sapiens, UniProt Q16281); assay: Inside-out patch clamp, CNGA3 635X; assay type: biochemical
T1 sequence (Q16281 1-634 limits assumed): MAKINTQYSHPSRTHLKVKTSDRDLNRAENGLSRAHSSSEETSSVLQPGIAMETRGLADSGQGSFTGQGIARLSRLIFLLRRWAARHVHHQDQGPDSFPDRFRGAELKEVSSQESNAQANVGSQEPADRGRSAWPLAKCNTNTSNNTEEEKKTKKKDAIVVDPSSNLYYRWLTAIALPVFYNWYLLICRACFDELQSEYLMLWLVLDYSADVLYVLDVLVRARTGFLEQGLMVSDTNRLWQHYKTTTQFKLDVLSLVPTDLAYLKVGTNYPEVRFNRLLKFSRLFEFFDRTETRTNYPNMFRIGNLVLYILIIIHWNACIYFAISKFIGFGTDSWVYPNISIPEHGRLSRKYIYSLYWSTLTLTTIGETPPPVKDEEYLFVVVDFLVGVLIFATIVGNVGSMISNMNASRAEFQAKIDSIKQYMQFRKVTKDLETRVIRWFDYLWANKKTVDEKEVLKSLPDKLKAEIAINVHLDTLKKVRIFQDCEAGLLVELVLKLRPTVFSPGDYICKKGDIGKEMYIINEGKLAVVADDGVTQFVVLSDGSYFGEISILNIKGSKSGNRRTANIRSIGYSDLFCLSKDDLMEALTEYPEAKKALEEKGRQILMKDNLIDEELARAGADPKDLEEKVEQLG

[2] = molecular target: T2, CNGA3 675X homomeric channels (Homo sapiens, UniProt Q16281); assay: Inside-out patch clamp, CNGA3 675X; assay type: biochemical
T2 sequence (Q16281 1-674 limits assumed): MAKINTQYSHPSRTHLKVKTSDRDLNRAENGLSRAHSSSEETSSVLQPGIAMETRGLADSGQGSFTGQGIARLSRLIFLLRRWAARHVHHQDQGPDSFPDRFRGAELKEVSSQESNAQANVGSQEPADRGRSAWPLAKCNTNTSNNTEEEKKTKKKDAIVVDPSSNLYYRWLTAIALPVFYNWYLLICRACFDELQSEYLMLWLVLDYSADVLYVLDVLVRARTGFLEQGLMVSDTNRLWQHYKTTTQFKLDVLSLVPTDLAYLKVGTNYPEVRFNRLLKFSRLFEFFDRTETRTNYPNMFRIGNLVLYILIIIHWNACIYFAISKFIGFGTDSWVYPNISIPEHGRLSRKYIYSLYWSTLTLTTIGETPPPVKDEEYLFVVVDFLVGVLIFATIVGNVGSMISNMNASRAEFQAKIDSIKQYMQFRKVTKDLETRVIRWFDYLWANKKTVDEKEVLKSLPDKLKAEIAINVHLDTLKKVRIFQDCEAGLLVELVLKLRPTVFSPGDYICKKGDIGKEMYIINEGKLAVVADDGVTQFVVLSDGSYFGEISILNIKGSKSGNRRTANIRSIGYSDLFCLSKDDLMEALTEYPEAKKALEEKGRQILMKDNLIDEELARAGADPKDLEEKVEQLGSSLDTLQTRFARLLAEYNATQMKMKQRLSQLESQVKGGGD

[3] = molecular target: T3, human CNGA3 wild-type homomeric channels (Homo sapiens, UniProt Q16281); assay: Inside-out patch clamp, homomeric CNGA3 wild type expressed in X. laevis oocytes; assay type: biochemical
T3 sequence (Q16281 1-694): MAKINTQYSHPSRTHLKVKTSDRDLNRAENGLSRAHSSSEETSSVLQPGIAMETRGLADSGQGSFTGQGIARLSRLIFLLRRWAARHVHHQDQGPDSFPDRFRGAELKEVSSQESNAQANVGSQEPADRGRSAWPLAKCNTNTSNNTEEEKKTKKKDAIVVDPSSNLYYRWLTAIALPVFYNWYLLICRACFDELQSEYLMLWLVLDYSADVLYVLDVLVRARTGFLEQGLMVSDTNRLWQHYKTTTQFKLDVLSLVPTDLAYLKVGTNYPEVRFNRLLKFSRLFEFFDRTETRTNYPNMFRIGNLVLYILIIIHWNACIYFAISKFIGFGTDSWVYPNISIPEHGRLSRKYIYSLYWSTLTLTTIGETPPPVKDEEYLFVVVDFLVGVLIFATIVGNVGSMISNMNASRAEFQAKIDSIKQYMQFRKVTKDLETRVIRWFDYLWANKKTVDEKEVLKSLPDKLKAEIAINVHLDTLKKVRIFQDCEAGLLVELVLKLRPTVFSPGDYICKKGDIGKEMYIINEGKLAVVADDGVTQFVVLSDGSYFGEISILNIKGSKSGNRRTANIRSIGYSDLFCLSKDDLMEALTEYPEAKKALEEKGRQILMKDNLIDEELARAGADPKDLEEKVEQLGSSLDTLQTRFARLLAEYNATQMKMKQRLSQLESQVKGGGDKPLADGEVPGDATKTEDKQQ

GST fusion A3C7K/R-A = GST fusion A3C7K/R-A (Homo sapiens, UniProt Q16281, K624A/K629A/K657A/K659A/R643A/R646A/R661A); assay: In vitro PIP3-agarose bead pull-down, A3C7K/R-A; assay type: binding; conditions: PIP3-agarose beads, anti-GST immunoblot; compared with A3C
GST fusion A3C7K/R-A, sequence (Q16281 612-694 K624A/K629A/R643A/R646A/K657A/K659A/R661A): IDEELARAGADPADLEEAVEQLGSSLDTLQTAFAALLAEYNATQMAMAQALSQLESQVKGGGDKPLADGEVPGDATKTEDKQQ
Summary of the method: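 Recombinant GST fusions of channel fragments expressed in E. coli and purified; soluble fraction kept after 20,000 g, 4°C, 30 min. Protein (2 µg/ml) rocked with PIP3- or control agarose beads, 2 h, 4°C, in 10 mM Hepes pH 7.4, 50 mM NaCl, 2 mM EDTA, 0.25% Triton X-100, 0.25% NP-40. Five washes, elution in sample buffer, reducing SDS gel, anti-GST (1:2,000, overnight) immunoblot, chemiluminescence; […].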

[4] = tested on: tandem A3//N7R-A,613X heterodimer channels; assay: Inside-out patch clamp, A3 WT//A3 N7R-A,613X tandem dimers; assay type: biochemical, human; conditions: from K1/2 and h before and after PIP3
[5] = read-out: K1/2 cGMP, +80 mV, no PIPn

CNGA3 D609M channels, sequence (Q16281 whole entry D609M): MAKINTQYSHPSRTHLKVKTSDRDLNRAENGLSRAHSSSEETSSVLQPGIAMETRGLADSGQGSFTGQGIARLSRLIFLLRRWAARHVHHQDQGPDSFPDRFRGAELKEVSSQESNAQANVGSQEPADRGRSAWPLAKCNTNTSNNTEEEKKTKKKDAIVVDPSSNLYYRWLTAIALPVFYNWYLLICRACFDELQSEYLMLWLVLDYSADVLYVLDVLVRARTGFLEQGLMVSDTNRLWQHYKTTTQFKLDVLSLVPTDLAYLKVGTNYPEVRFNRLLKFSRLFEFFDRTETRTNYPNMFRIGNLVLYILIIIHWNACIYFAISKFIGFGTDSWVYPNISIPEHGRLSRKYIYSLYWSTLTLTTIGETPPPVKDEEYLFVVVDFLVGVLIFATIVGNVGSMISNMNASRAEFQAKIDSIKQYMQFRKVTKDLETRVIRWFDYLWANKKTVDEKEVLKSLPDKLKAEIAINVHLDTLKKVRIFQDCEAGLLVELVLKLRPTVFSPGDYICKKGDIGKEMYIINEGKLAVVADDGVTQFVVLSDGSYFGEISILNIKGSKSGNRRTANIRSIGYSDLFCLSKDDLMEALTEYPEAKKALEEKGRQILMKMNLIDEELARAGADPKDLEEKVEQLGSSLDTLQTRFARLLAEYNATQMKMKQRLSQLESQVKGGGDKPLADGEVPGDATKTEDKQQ

Molecule: Nc1nc2c(ncn2[C@@H]2O[C@@H]3COP(=O)(O)O[C@H]3[C@H]2O)c(=O)[nH]1 [cGMP, cyclic guanosine monophosphate]
- Po max cGMP (CNGA3 D609M channels; estimated using tetracaine block): 0.30 ± 0.02
- Hill coefficient ([1]; cGMP activation): 2.00 ± 0.00 (5)
- EC50 [1, 5]: 8.2 ± 0.57 µM
- Po max cGMP ([1]; saturating cGMP): 0.92 ± 0.01 (4)
- Hill coefficient ([2]; cGMP activation): 1.88 ± 0.05 (4)
- EC50 [2, 5]: 9.22 ± 0.55 µM
- Hill coefficient ([3]; cGMP activation): 1.91 ± 0.04 (18)
- Po max cGMP ([3]; estimated from state-dependent block by tetracaine): ~0.99
- EC50 [3, 5]: 9.29 ± 0.43 µM

Molecule: phosphatidylinositol (3,4,5)-trisphosphate [PIP3]
- effect on relative cGMP efficacy (CNGA3 D609M channels; 1 µM PIP3): elevated relative cGMP efficacy
- in vitro PIP3 binding (GST fusion A3C7K/R-A): attenuated binding to PIP3 beads
- change in the energetics of channel opening produced by PIP3 (ΔΔG) [4]: 1.29 ± 0.08 kcal/mol
- PIP3-induced change in cAMP efficacy ([1]; 1 µM PIP3): failed to show a PIP3-dependent increase in cAMP efficacy
- fold change in cAMP efficacy after PIP3 ([1]; 10 µM PIP3): 1.06 ± 0.03 fold
- PIP3-induced change in cAMP efficacy ([2]; 1 µM PIP3): preserved the PIP3-induced change in cAMP efficacy
- fold increase Imax cAMP/cGMP ([3]; 1 µM PIP3 after prior application of cyto D): 2.54 ± 0.27 fold
- fold increase in Imax cAMP/cGMP ([3]; 10 µM phosphoinositide applied to inside-out patch): 2.63 ± 0.13 fold
- effect on maximal cGMP current ([3]; 1 mM cGMP): not significantly altered
- K1/2 cAMP after phosphoinositide ([3]; apparent cAMP affinity after PIP3 or PIP2 application): 1.16 ± 0.06 mM
- Po max cAMP after PIP3 ([3]; fluctuation analysis): 0.37 ± 0.07
- Po max cGMP after PIP3 ([3]; fluctuation analysis): 0.93 ± 0.01
